Reference: ChEMBL document CHEMBL4680062, “Structure-property studies of an imidazoquinoline chemotype with antitrypanosomal activity” (RSC Med Chem, 2020)

Tests used:
[1] = Intrinsic clearance in Han Wistar rat hepatocytes assessed per million cells at 1 uM by LC/MS/MS analysis; assay type: ADME, cell-based, Hepatocyte; conditions: read-out: CLH
[2] = Intrinsic clearance in human liver microsomes by LC/MS/MS analysis; assay type: ADME, Microsome; conditions: read-out: CLH
[3] = 1-Octanol-aquoues buffer distribution coefficient, log D of compound at pH 7.4 by UPLC-MS based shake flask method; assay type: physicochemical; conditions: 1-octanol/aqueous buffer
[4] = AUC in NMRI mouse at 10 mg/kg, ip measured up to 24 hrs by LC/MS/MS analysis; assay type: ADME, organism-based; design: route intraperitoneal, dose 10 mg/kg, time <=24; conditions: in vivo
Outline: (§1)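 Female NMRI mice (n=3) dosed IP at a target of 10 mg/kg. Vehicle: 1% DMSO and 99% of a 20% Captisol solution in water. Drug levels measured in peripheral blood.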

[5] = Drug exposure in NMRI mouse blood at 10 mg/kg, ip measured after 4 hrs by LC/MS/MS analysis; assay type: ADME, organism-based; conditions: in vivo; outline: as §1
[6] = Half life in NMRI mouse at 10 mg/kg, ip measured up to 24 hrs by LC/MS/MS analysis; assay type: ADME, organism-based; conditions: in vivo; outline: as §1
[7] = Drug exposure in NMRI mouse brain at 10 mg/kg, ip measured after 4 hrs by LC/MS/MS analysis; assay type: ADME, organism-based; conditions: in vivo
[8] = Ratio of drug level in brain to plasma in NMRI mouse at 10 mg/kg, ip measured up to 24 hrs by LC/MS/MS analysis; assay type: ADME, organism-based; conditions: brain and plasma, read-out: BPR
[9] = Tmax in NMRI mouse at 10 mg/kg, ip measured up to 24 hrs by LC/MS/MS analysis; assay type: ADME, organism-based; conditions: in vivo; outline: as §1
[10] = Cmax in NMRI mouse at 10 mg/kg, ip measured up to 24 hrs by LC/MS/MS analysis; assay type: ADME, organism-based; design: route intraperitoneal, dose 10 mg/kg, time <=24; conditions: in vivo; outline: as §1

Structure (SMILES)	hepatocyte CLint at 1 µM [1] [µL/min/1e6 cells]	microsomal CLint [2] [µL/min/mg]	logD [3]	AUC at 24 h [4] [ng·h/mL]	Drug uptake [5]	half-life [6] [min]	Drug uptake [7]	Kp at 24 h [8]	Tmax [9] [min]	Cmax [10] [ng/mL]
Cn1c(=O)n(C2CCNCC2)c2c3cc(-c4cn[nH]c4)ccc3ncc21	1	3	0.1	–	–	–	–	–	–	–
Cn1c(=O)n(-c2ccc(C(C)(C)C#N)cc2)c2c3cc(-c4cn[nH]c4)ccc3ncc21	7.9	38	3	920	Not Active	78	Not Active	0.026	30	570
